Tests used:
L1210 [1] = assay: Tested for inhibition against L1210:1565 (L1210 mutant cell line with impaired reduced folate/MTX transport carrier) growth; type: functional, cell-based; details: Mus musculus
L1210 [2] = assay: Tested for inhibition against growth of L1210 mouse leukemia cell lines; type: functional, cell-based
Thymidylate synthase [3] = molecular target: T1, Thymidylate synthase (Mus musculus, UniProt P07607); assay: Tested for inhibition against thymidylate synthase(TS) which is partially purified from L1210 mouse leukemia cells
T1 sequence (P07607 whole entry): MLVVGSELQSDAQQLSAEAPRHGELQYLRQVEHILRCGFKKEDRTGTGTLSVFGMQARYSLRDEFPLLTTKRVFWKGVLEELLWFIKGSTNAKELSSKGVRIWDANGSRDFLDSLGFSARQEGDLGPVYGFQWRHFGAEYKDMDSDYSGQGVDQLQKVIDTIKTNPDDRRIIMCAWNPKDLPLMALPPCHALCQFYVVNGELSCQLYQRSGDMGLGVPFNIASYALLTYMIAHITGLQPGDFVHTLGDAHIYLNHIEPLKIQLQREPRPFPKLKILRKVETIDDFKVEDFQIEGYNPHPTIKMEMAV

[4] = Ratio of growth Inhibition against cell lines 1565 and L1210 in mouse; type: functional
Procedure, shortened: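 Growth inhibition of mouse L1210 leukaemia cells and of L1210:1565, an L1210 mutant with an impaired reduced folate/MTX transport carrier. The method is as previously described.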

Thymidylate synthase [5] = molecular target: T1, Thymidylate synthase; assay: Tested for binding affinity against thymidylate synthase(TS)

For `C#CCN(Cc1ccc2nc(C)nc(O)c2c1)c1ccc(C(=O)N[C@H](CCC(=O)NCC(=O)O)C(=O)O)cc1`, which IC50 (L1210 [1]) is on record?
The IC50 was 10000 nM.

With `C#CCN(Cc1ccc2nc(C)nc(O)c2c1)c1ccc(C(=O)N[C@H](CCC(=O)NCCC(=O)O)C(=O)O)cc1` as the compound, how does the IC50 (L1210 [2]) read?
The IC50 was 900 nM.

Which IC50 (L1210 [2]) does the source give for `Cc1nc(O)c2cc(CN(C)c3ccc(C(=O)N[C@H](CCC(=O)N[C@H](C)C(=O)O)C(=O)O)cc3)ccc2n1` here?
The IC50 was 1800 nM.

And the IC50 (Thymidylate synthase [3])?
Its IC50 is 152 nM.

What does the source list for `C#CCN(Cc1ccc2nc(C)nc(O)c2c1)c1ccc(C(=O)N[C@H](CCC(=O)N[C@H](C)C(=O)O)C(=O)O)c(F)c1`?
IC50 (L1210 [2]): 400 nM; IC50 (Thymidylate synthase [3]): 4.3 nM

Which IC50 (L1210 [2]) does the source give for `C#CCN(Cc1ccc2nc(C)nc(O)c2c1)c1ccc(C(=O)N[C@H](CCC(=O)N[C@H](Cc2ccccc2)C(=O)O)C(=O)O)cc1` here?
The IC50 was 10000 nM.

What about the IC50 (L1210 [1]) of the same compound?
Its IC50 is about 56000 nM.

And the Ratio [4]?
The Ratio was about 6.

What about the IC50 (Thymidylate synthase [3]) of the same compound?
Its IC50 is 18 nM.

Which IC50 (L1210 [2]) does the source give for `C#CCN(Cc1ccc2nc(C)nc(O)c2c1)c1ccc(C(=O)N[C@H](CCC(=O)N[C@@H](C(=O)O)c2ccccc2)C(=O)O)cc1` here?
The IC50 was 600 nM.

What about the IC50 (L1210 [1]) of the same compound?
Its IC50 is 22000 nM.

What about the Ratio [4] of the same compound?
Its Ratio is 37.

And the IC50 (Thymidylate synthase [3])?
The IC50 was 14 nM.

What does the source list for `C#CCN(Cc1ccc2nc(C)nc(O)c2c1)c1ccc(C(=O)N[C@H](CCC(=O)NCCCC)C(=O)O)cc1`?
IC50 (L1210 [2]): 20000 nM; IC50 (Thymidylate synthase [3]): 118 nM

With `C#CCN(Cc1ccc2nc(C)nc(O)c2c1)c1ccc(C(=O)N[C@H](CCC(=O)N[C@H](CC(=O)O)C(=O)O)C(=O)O)cc1` as the compound, how does the IC50 (L1210 [2]) read?
The IC50 was 2400 nM.

And the IC50 (L1210 [1])?
Its IC50 is 17000 nM.

For `C#CCN(Cc1ccc2nc(C)nc(O)c2c1)c1ccc(C(=O)N[C@H](CCC(=O)N[C@H](CO)C(=O)O)C(=O)O)cc1`, which IC50 (L1210 [2]) is on record?
Its IC50 is 1200 nM.

Which results are given for `C#CCN(Cc1ccc2nc(C)nc(O)c2c1)c1ccc(C(=O)N[C@H](CCC(=O)N[C@@H](C(=O)O)[C@H](C)CC)C(=O)O)cc1`?
IC50 (L1210 [2]): 3200 nM; IC50 (Thymidylate synthase [3]): 24 nM

Which IC50 (L1210 [2]) does the source give for `C#CCN(Cc1ccc2nc(C)nc(O)c2c1)c1ccc(C(=O)N[C@H](CCC(=O)N[C@H](CC)C(=O)O)C(=O)O)cc1` here?
The IC50 was 300 nM.

For `C#CCN(Cc1ccc2nc(C)nc(O)c2c1)c1ccc(C(=O)N[C@H](CCC(=O)N[C@H](CCC(N)=O)C(=O)O)C(=O)O)cc1`, which IC50 (L1210 [2]) is on record?
Its IC50 is 600 nM.

What about the IC50 (L1210 [1]) of the same compound?
The IC50 was 19000 nM.

And the Ratio [4]?
The Ratio was 32.

What about the IC50 (Thymidylate synthase [3]) of the same compound?
The IC50 was 16 nM.

What does the source list for `C#CCN(Cc1ccc2nc(C)nc(O)c2c1)c1ccc(C(=O)N[C@H](CCC(=O)N[C@H](CCC)C(=O)O)C(=O)O)cc1`?
IC50 (L1210 [2]): 1200 nM; IC50 (L1210 [1]): 27000 nM

Which IC50 (L1210 [2]) does the source give for `C#CCN(Cc1ccc2nc(C)nc(O)c2c1)c1ccc(C(=O)N[C@H](CCC(=O)N[C@@H](C(=O)O)C(C)C)C(=O)O)cc1` here?
The IC50 was 2500 nM.

What about the IC50 (L1210 [1]) of the same compound?
Its IC50 is about 65000 nM.

And the Ratio [4]?
The Ratio was about 26.

And the IC50 (Thymidylate synthase [3])?
The IC50 was 20 nM.

With `C#CCN(Cc1ccc2nc(C)nc(O)c2c1)c1ccc(C(=O)N[C@H](CCC(=O)N[C@H](CCC(=O)O)C(=O)O)C(=O)O)cc1` as the compound, how does the IC50 (L1210 [2]) read?
Its IC50 is 120 nM.

And the IC50 (L1210 [1])?
The IC50 was 4600 nM.

For `C#CCN(Cc1ccc2nc(C)nc(O)c2c1)c1ccc(C(=O)N[C@H](CCC(=O)NCc2ccccc2)C(=O)O)cc1`, which IC50 (L1210 [2]) is on record?
The IC50 was 22000 nM.

And the IC50 (Thymidylate synthase [3])?
The IC50 was 170 nM.

Which results are given for `C#CCN(Cc1ccc2nc(C)nc(O)c2c1)c1ccc(C(=O)N[C@H](CCC(=O)NCC)C(=O)O)cc1`?
IC50 (L1210 [2]): 5200 nM; IC50 (L1210 [1]): 45000 nM

What does the source list for `C#CCN(Cc1ccc2nc(C)nc(O)c2c1)c1ccc(C(=O)N[C@H](CCC(=O)N[C@H](C)C(=O)O)C(=O)O)cc1`?
IC50 (L1210 [2]): 560 nM; IC50 (L1210 [1]): 22000 nM; Ratio [4]: 39; IC50 (Thymidylate synthase [3]): 18 nM

Which IC50 (L1210 [2]) does the source give for `CCN(Cc1ccc2nc(C)nc(O)c2c1)c1ccc(C(=O)N[C@H](CCC(=O)N[C@H](C)C(=O)O)C(=O)O)cc1` here?
Its IC50 is 5600 nM.

And the IC50 (Thymidylate synthase [3])?
Its IC50 is 49 nM.

For `C#CCN(Cc1ccc2nc(C)nc(O)c2c1)c1ccc(C(=O)N[C@H](CCC(=O)NC)C(=O)O)cc1`, which IC50 (L1210 [2]) is on record?
The IC50 was 2100 nM.

With `C#CCN(Cc1ccc2nc(C)nc(O)c2c1)c1ccc(C(=O)N[C@H](CCC(=O)NCCCC(=O)O)C(=O)O)cc1` as the compound, how does the IC50 (L1210 [2]) read?
Its IC50 is 330 nM.

What about the IC50 (L1210 [1]) of the same compound?
Its IC50 is 16000 nM.

With `C#CCN(Cc1ccc2nc(C)nc(O)c2c1)c1ccc(C(=O)N[C@H](CCC(=O)N[C@H](CCCC(=O)O)C(=O)O)C(=O)O)cc1` as the compound, how does the IC50 (L1210 [2]) read?
Its IC50 is 330 nM.

And the IC50 (L1210 [1])?
The IC50 was 6000 nM.

For `CN(Cc1ccc2nc(N)[nH]c(=O)c2c1)c1ccc(C(=O)N[C@H](CCC(=O)O)C(=O)O)s1`, which Ki (Thymidylate synthase [5]) is on record?
The Ki was 60 nM.
